The text below walks through data of ChEMBL document CHEMBL3244336, “Antitumor agents. 1. 1,4-Bis[(aminoalkyl)amino]-9,10-anthracenediones” (J Med Chem, 1979).

Active and inactive are the calls of the source.

Data set [1] concerns B16. Description: Antitumor activity against mouse B16 cells allografted in BDF1 mouse assessed as disease cure at 12.5 mg/kg, ip on day 1 to 9 measured up to 80 days. It counts as functional, organism-based. Also noted: dose 12.5 mg/kg. In short, it runs like this: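 BDF1 mice implanted ip with a homogenate from 0.05 g of tumor. Dosed ip on days 1–9, with deaths recorded for 80 days. "Cures" counted as survivors/total at 80 days.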

Data set [2] concerns P388. In words: Antitumor activity against mouse P388 cells allografted in mouse assessed as increase of median life span at 100 mg/kg, ip on day 1, 5 and 9 measured up to 60 days relative to control. It counts as functional. To be noted: route intraperitoneal.
The test system of data set [3] is B16. Description: Antitumor activity against mouse B16 cells allografted in BDF1 mouse assessed as increase of median life span at 12.5 mg/kg, ip on day 1 to 9 measured up to 80 days relative to control. It counts as functional. To be noted: route intraperitoneal.
The subject of data set [4] is P388. Description: Antitumor activity against mouse P388 cells allografted in mouse assessed as disease cure at 100 mg/kg, ip on day 1, 5 and 9 measured up to 60 days. On the set-up: dose 100 mg/kg. It counts as functional, organism-based. In short, it runs like this:
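BDF or CDF1 mice injected ip with ascitic leukemia cells, then dosed ip on days 1, 5 and 9. Deaths recorded for 60 days. Read-outs: percent increase in median life span over controls, and "cures" as survivors/total at 60 days.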

The test system of data set [5] is B16. Description: Antitumor activity against mouse B16 cells allografted in BDF1 mouse assessed as increase of median life span at 25 mg/kg, ip on day 1 to 9 measured up to 80 days relative to control. It counts as functional. To be noted: route intraperitoneal. The method, boiled down:
(§1)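 BDF1 mice implanted ip with a homogenate from 0.05 g of B16 tumor. Test agent given ip on days 1-9. Deaths recorded for 80 days. Result is % increase in median life span over untreated controls. "Cures" are survivors/total at 80 days.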

Data set [6] deals with B16. Description: Antitumor activity against mouse B16 cells allografted in BDF1 mouse assessed as disease cure at 25 mg/kg, ip on day 1 to 9 measured up to 80 days. It counts as functional, organism-based. On the set-up: dose 25 mg/kg. In short, it runs like this: (§2)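 BDF1 mice implanted ip with homogenate from 0.05 g of B16 tumor, then dosed ip on days 1-9. Deaths recorded for 80 days; "cures" scored as survivors/total at 80 days.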

The subject of data set [7] is P388. Description: Antitumor activity against mouse P388 cells allografted in mouse assessed as increase of median life span at 50 mg/kg, ip on day 1, 5 and 9 measured up to 60 days relative to control. It counts as functional. The note with it: route intraperitoneal. The method, boiled down: (§3)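 BDF1 or CDF1 mice inoculated ip with ascitic P388 leukemia cells. Dosing ip on days 1, 5 and 9. Deaths recorded for 60 days; % increase in median life span over controls. "Cures" are survivors/total at 60 days.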

Data set [8] concerns B16. Description: Antitumor activity against mouse B16 cells allografted in BDF1 mouse assessed as increase of median life span at 0.8 mg/kg, ip on day 1 to 9 measured up to 80 days relative to control. It counts as functional. The note with it: route intraperitoneal. In short, it runs like this: as §1
Data set [9] deals with P388. In words: Antitumor activity against mouse P388 cells allografted in ip dosed mouse assessed as minimum effective dose administered as once each 4 days for 3 total injection. It counts as functional. To be noted: 96 h, read-out: MED. In short, it runs like this: (§4)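 Drug given ip to P388 tumor-bearing mice, either once as a single dose or once each 4 days for three injections. Minimum effective dose defined as the dose giving 40% increase in life span over control, read from regression lines of log dose-response data.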

The nature of data set [10]: Toxicity in […] assessed as maximum tolerated dose administered as single dose. It counts as organism-based, P388. The note with it: mouse, in vivo, ip.
Data set [11] is described as follows: Toxicity in […] assessed as maximum tolerated dose administered as once each 4 days for 3 total injection. To be noted: mouse, in vivo, ip. It counts as organism-based, P388.
Data set [12] deals with P388. Description: Antitumor activity against mouse P388 cells allografted in mouse assessed as increase of median life span at 5 mg/kg, ip on day 1, 5 and 9 measured up to 60 days relative to control. It counts as functional. The note with it: route intraperitoneal. In short, it runs like this:
as §3

In data set [13] the test system is P388. Description: Antitumor activity against mouse P388 cells allografted in ip dosed mouse assessed as minimum effective dose administered as single dose. It counts as functional. The note with it: read-out: MED. The method, boiled down:
as §4

Data set [14] concerns P388. Description: Antitumor activity against mouse P388 cells allografted in mouse assessed as disease cure at 250 mg/kg, ip on day 1, 5 and 9 measured up to 60 days. It counts as functional, organism-based. Also noted: dose 250 mg/kg. In short, it runs like this: (§5)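 BDF1 or CDF1 mice inoculated ip with ascitic P388 leukemia cells, dosed ip on days 1, 5 and 9. Deaths recorded for 60 days; "cures" taken as number of survivors/total at 60 days.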

For data set [15], the system named is P388. In words: Antitumor activity against mouse P388 cells allografted in mouse assessed as increase of median life span at 250 mg/kg, ip on day 1, 5 and 9 measured up to 60 days relative to control. It counts as functional. To be noted: route intraperitoneal. In short, it runs like this:
as §3

Data set [16] deals with P388. Description: Antitumor activity against mouse P388 cells allografted in mouse assessed as disease cure at 300 mg/kg, ip on day 1, 5 and 9 measured up to 60 days. It counts as functional, organism-based. On the set-up: dose 300 mg/kg. In short, it runs like this: as §5
Data set [17] deals with P388. Description: Antitumor activity against mouse P388 cells allografted in mouse assessed as increase of median life span at 300 mg/kg, ip on day 1, 5 and 9 measured up to 60 days relative to control. The note with it: route intraperitoneal. It counts as functional. The method, boiled down: as §3
Data set [18] deals with Lewis lung carcinoma cell line. In words: Antitumor activity against mouse LLC cells intravenously implanted in mouse. It counts as functional, cell-based.
Data set [19] has as its system Lewis lung carcinoma cell line. Description: Antitumor activity against mouse LLC cells subcutaneously implanted in mouse. It counts as functional, cell-based.
For data set [20], the system named is P388. Description: Antitumor activity against mouse P388 cells allografted in mouse assessed as disease cure at 50 mg/kg, ip on day 1, 5 and 9 measured up to 60 days. It counts as functional, organism-based. On the set-up: dose 50 mg/kg. In short, it runs like this:
as §5

In data set [21] the test system is P388. Description: Antitumor activity against mouse P388 cells allografted in mouse assessed as disease cure at 200 mg/kg, ip on day 1, 5 and 9 measured up to 60 days. It counts as functional, organism-based. On the set-up: dose 200 mg/kg. The method, boiled down:
as §5

For data set [22], the system named is B16. In words: Antitumor activity against mouse B16 cells allografted in BDF1 mouse assessed as increase of median life span at 50 mg/kg, ip on day 1 to 9 measured up to 80 days relative to control. It counts as functional. To be noted: route intraperitoneal. The method, boiled down: as §1
The subject of data set [23] is P388. In words: Antitumor activity against mouse P388 cells allografted in mouse assessed as disease cure at 25 mg/kg, ip on day 1, 5 and 9 measured up to 60 days. On the set-up: dose 25 mg/kg. It counts as functional, organism-based. The method, boiled down:
as §5

Data set [24] concerns P388. In words: Antitumor activity against mouse P388 cells allografted in mouse assessed as increase of median life span at 25 mg/kg, ip on day 1, 5 and 9 measured up to 60 days relative to control. It counts as functional. To be noted: route intraperitoneal. The method, boiled down: as §3
Data set [25] has as its system P388. In words: Antitumor activity against mouse P388 cells allografted in mouse assessed as increase of median life span at 200 mg/kg, ip on day 1, 5 and 9 measured up to 60 days relative to control. To be noted: route intraperitoneal. It counts as functional. In short, it runs like this:
as §3

For data set [26], the system named is B16. Description: Antitumor activity against mouse B16 cells allografted in BDF1 mouse assessed as increase of median life span at 6.2 mg/kg, ip on day 1 to 9 measured up to 80 days relative to control. It counts as functional. To be noted: route intraperitoneal. The method, boiled down: as §1
Data set [27] concerns B16. In words: Antitumor activity against mouse B16 cells allografted in BDF1 mouse assessed as disease cure at 6.2 mg/kg, ip on day 1 to 9 measured up to 80 days. It counts as functional, organism-based. On the set-up: dose 6.2 mg/kg. The method, boiled down:
as §2

The test system of data set [28] is P388. In words: Antitumor activity against mouse P388 cells allografted in mouse assessed as increase of median life span at 12.5 mg/kg, ip on day 1, 5 and 9 measured up to 60 days relative to control. It counts as functional. To be noted: route intraperitoneal. The method, boiled down: as §3

`O=C1c2c(O)ccc(O)c2C(=O)c2c(NCCN3CC3)ccc(NCCN3CC3)c21`: the result with B16 [1] and in the data set on P388 [4] was inactive. Further, the ILS (in general, how much longer treated animals lived than controls) at 100 mg/kg in the data set on P388 [2] came out at 185%. Further, the ILS at 12.5 mg/kg in the data set on B16 [3] was 58%.
For `O=C1c2c(O)ccc(O)c2C(=O)c2c(NCCCNCCO)ccc(NCCCNCCO)c21`, the increase in lifespan (ILS) at 25 mg/kg in the data set on B16 [5] amounted to 100%. In the data set on B16 [6], the outcome was inactive. In the data set with P388 [7], the ILS at 50 mg/kg is 191%.
Turning to `COc1cccc2c1C(=O)c1c(O)c3c(c(O)c1C2=O)C[C@@](O)(C(=O)CO)C[C@@H]3O[C@H]1C[C@H](N)[C@H](O)[C@H](C)O1` [DOXORUBICIN], the ILS at 0.8 mg/kg in the data set on B16 [8] was determined as 275%. Besides, the minimal effective dose amounted to 0.14 mg/kg in the data set on P388 [9] and 0.35 mg/kg in the data set with P388 [13]. Further, the maximal tolerated dose (MTD) (as a rule, the largest dose that counted as tolerated) in data set [10] was found to be 13.1 mg/kg. Besides, the MTD at 96 h in data set [11] amounted to 2.7 mg/kg. Further, the ILS at 5 mg/kg with P388 [12] turned out to be 159%.
For the molecule `CN(C)CCCCNc1ccc(NCCCCN(C)C)c2c1C(=O)c1ccccc1C2=O`, the result in the data set with P388 [14] was inactive. The increase in lifespan (ILS) at 250 mg/kg in the data set on P388 [15] was 0%.
Regarding `O=C1c2c(O)ccc(O)c2C(=O)c2c(NCCN3CCCC3)ccc(NCCN3CCCC3)c21`, the result in the data set with B16 [1] and in the data set on P388 [4] was inactive. For the same molecule, the increase in life span (ILS) at 100 mg/kg in the data set with P388 [2] is 118%. Also, the ILS at 12.5 mg/kg with B16 [3] was found to be 58%.
Take `C[N+](C)(C)CCNc1ccc(NCC[N+](C)(C)C)c2c1C(=O)c1ccccc1C2=O`: the outcome in the data set on P388 [16] was inactive. Moreover, in the data set with P388 [17], the ILS at 300 mg/kg is 0%.
Regarding `O=C1c2c(O)ccc(O)c2C(=O)c2c(NCCNCCO)ccc(NCCNCCO)c21`, the result in [18] and in [19] was inactive.
As to `CN(C)CCNc1ccc(NCCN(C)C)c2c1C(=O)c1ccc(O)c(O)c1C2=O`, the ILS at 25 mg/kg with B16 [5] was 60%. Further, the ILS at 50 mg/kg with P388 [7] was 57%. The result in the data set on P388 [20] was inactive.
As for `NCCNc1ccc(NCCN)c2c1C(=O)c1ccccc1C2=O`, the outcome in the data set with P388 [21] and with P388 [23] was inactive. In addition, the ILS at 50 mg/kg in the data set with B16 [22] came out at 100%. Besides, the ILS at 12.5 mg/kg in the data set on B16 [3] is 82%. Moreover, the increase in lifespan (ILS) at 25 mg/kg with P388 [24] stood at 144%. Also, the increase in life span (ILS) at 200 mg/kg in the data set with P388 [25] is 145%.
Turning to `NCCCNc1ccc(NCCCN)c2c1C(=O)c1c(O)ccc(O)c1C2=O`, in the data set with B16 [26], the increase in lifespan (ILS) at 6.2 mg/kg came to 87%. The outcome with P388 [23] and in the data set on B16 [27] was inactive. Besides, the ILS at 25 mg/kg in the data set on P388 [24] amounted to 83%.
As to `O=C1c2c(O)ccc(O)c2C(=O)c2c(NCCNCCCO)ccc(NCCNCCCO)c21`, the ILS at 6.2 mg/kg with B16 [26] worked out at 357%. The ILS at 12.5 mg/kg in the data set with P388 [28] is 191%.
